Data set [1] in a line: Permeability of ginsenoside in Caco-2 cells. As to conditions: human; for Papp A→B at 1 h, 10 μM / Papp B→A at 1 h, 10 μM: Caco-2; for efflux ratio at 1 h, 10 μM: Caco-2, ER (efflux ratio), Caco-2, B to A / A to B. Format: in vitro ADME. The gist of the method:
(§1)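 Caco-2 cells (passage 41–43) grown in DMEM with 20% FBS, 1% nonessential amino acids, 4 mM L-glutamine and penicillin-streptomycin, then cultured 21 days on Transwell inserts. Test compound at 10 μM in HBSS was dosed for apical-to-basal and basal-to-apical transport over 1 h. Samples were quenched in methanol with berberine IS and analysed by LC-MS/MS. Papp = transport rate / (donor concentration × insert area).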

Data set [2] is described as follows: Pharmacokinetics of ginsenosides in human plasma after single or repeated. Format: in vivo. As to conditions: for Accumulation factor: AUC of repeated administration divided by AUC of single administration; for Detection in human plasma samples: after oral ingestion of red ginseng extract, LC-MS/MS; for AUC / Cmax / MRT / Tmax / half-life: male, human, plasma, po, 3 pouches of red ginseng extract; for half-life: t1/2, single dose of red ginseng extract, human plasma.

For data set [3] the following is noted: cited from earlier work.
The conditions of data set [4]: cited from earlier work. The source holds these as a separate data set.
Data set [5] has as its system Caco-2 cells. The experiment in a line: Permeability of ginsenoside in Caco-2 cells. Format: in vitro ADME. As to conditions: for ER (efflux ratio): Caco-2, B to A / A to B; for Papp A to B: apical to basal; for Papp A to B / Papp B to A: 10 μM, 1 h; for Papp B to A: basal to apical. Put shortly: as §1

Several values for one entry are separate records, joined by “and”; a condition that tells them apart may be missing. Equal entries are not always repeated. Where two headings read alike, the source gives them in different places.

Take `CC(C)=CCC[C@](C)(O[C@@H]1O[C@H](CO[C@@H]2O[C@H](CO)[C@@H](O)[C@H](O)[C@H]2O)[C@@H](O)[C@H](O)[C@H]1O)[C@H]1CC[C@]2(C)[C@@H]1[C@H](O)C[C@@H]1[C@@]3(C)CC[C@H](O[C@@H]4O[C@H](CO)[C@@H](O)[C@H](O)[C@H]4O[C@@H]4O[C@H](CO)[C@@H](O)[C@H](O)[C@H]4O)C(C)(C)[C@@H]3CC[C@]12C` [Rb1]: in data set [1], the Papp A→B at 1 h, 10 μM is 0.27 ± 0.03 ×10⁻⁶ cm/s; the Papp B→A at 1 h, 10 μM came out at 0.3 ± 0.08 ×10⁻⁶ cm/s; the efflux ratio at 1 h, 10 μM is less than 2. In data set [2], the Accumulation factor is 4.5–6.7 and 4.55; the “Detection in human plasma samples” value is reported as “detected”; the AUC came to 82.7 ± 26.3 ng·h/mL; the peak level (Cmax) was 2.19 ± 0.73 ng/mL. Moreover, in data set [2], the mean residence time MRT is 26.8 ± 1.59 h, the Tmax came to 3.53 ± 1.25 h and the half-life is 35 ± 8.46 h. Moreover, the “Stability over the enzymatic and alkaline hydrolysis” value in data set [3] is listed as “stable”. Besides, the Bioavailability in data set [4] (ref Odani et al. [10]) is recorded as 0.1%. The Bioavailability in data set [4] (ref Xu et al. [11]) was 4.3%.
Take `CC(C)=CCC[C@](C)(O[C@@H]1O[C@H](CO[C@@H]2OC[C@H](O)[C@H](O)[C@H]2O)[C@@H](O)[C@H](O)[C@H]1O)[C@H]1CC[C@]2(C)[C@@H]1[C@H](O)C[C@@H]1[C@@]3(C)CC[C@H](O[C@@H]4O[C@H](CO)[C@@H](O)[C@H](O)[C@H]4O[C@@H]4O[C@H](CO)[C@@H](O)[C@H](O)[C@H]4O)C(C)(C)[C@@H]3CC[C@]12C` [Rb2]: in data set [1], the Papp A→B at 1 h, 10 μM amounted to 0.28 ± 0.02 ×10⁻⁶ cm/s and the apparent permeability from basolateral to apical (Papp B→A) at 1 h, 10 μM worked out at 0.24 ± 0.05 ×10⁻⁶ cm/s. Also, in data set [2], the Accumulation factor is 4.5–6.7 and 6.73; the “Detection in human plasma samples” value was “detected”; the AUC worked out at 47.1 ± 16.4 ng·h/mL; the concentration peaked (Cmax) at 1.26 ± 0.39 ng/mL. For the same molecule, in data set [2], the MRT was determined as 26.8 ± 1.74 h, the time to peak (Tmax) came out at 3.87 ± 2.47 h and the half-life was 38.2 ± 20.3 h. The “Stability over the enzymatic and alkaline hydrolysis” value in data set [3] is recorded as “stable”.
In the case of `CC(C)=CCC[C@](C)(O[C@@H]1O[C@H](CO[C@@H]2O[C@@H](CO)[C@H](O)[C@H]2O)[C@@H](O)[C@H](O)[C@H]1O)[C@H]1CC[C@]2(C)[C@@H]1[C@H](O)C[C@@H]1[C@@]3(C)CC[C@H](O[C@@H]4O[C@H](CO)[C@@H](O)[C@H](O)[C@H]4O[C@@H]4O[C@H](CO)[C@@H](O)[C@H](O)[C@H]4O)C(C)(C)[C@@H]3CC[C@]12C` [Rc], in data set [1], the Papp A→B at 1 h, 10 μM was 0.28 ± 0.09 ×10⁻⁶ cm/s; the Papp B→A at 1 h, 10 μM came out at 0.33 ± 0.06 ×10⁻⁶ cm/s; the efflux ratio at 1 h, 10 μM is less than 2. In data set [2], the Accumulation factor was 4.5–6.7 and 5.44; the “Detection in human plasma samples” value was “detected”; the AUC is 59.4 ± 22.9 ng·h/mL; the Cmax came to 1.5 ± 0.63 ng/mL. In addition, in data set [2], the MRT stood at 27.4 ± 2.34 h, the Tmax was determined as 3.68 ± 1.7 h and the half-life is 35.6 ± 14.8 h. Besides, the “Stability over the enzymatic and alkaline hydrolysis” value in data set [3] is on record as “stable”.
Consider `CC(C)=CCC[C@](C)(O[C@@H]1O[C@H](CO)[C@@H](O)[C@H](O)[C@H]1O)[C@H]1CC[C@]2(C)[C@@H]1[C@H](O)C[C@@H]1[C@@]3(C)CC[C@H](O[C@@H]4O[C@H](CO)[C@@H](O)[C@H](O)[C@H]4O[C@@H]4O[C@H](CO)[C@@H](O)[C@H](O)[C@H]4O)C(C)(C)[C@@H]3CC[C@]12C` [Rd], for which, in data set [1], the Papp A→B at 1 h, 10 μM came to 0.22 ± 0.02 ×10⁻⁶ cm/s; the Papp B→A at 1 h, 10 μM came to 0.31 ± 0.04 ×10⁻⁶ cm/s; the efflux ratio at 1 h, 10 μM was less than 2. In data set [2], the Accumulation factor was 4.5–6.7 and 4.49; the “Detection in human plasma samples” value is reported as “detected”; the AUC was 22.6 ± 18.3 ng·h/mL; the highest concentration (Cmax) is 0.7 ± 0.46 ng/mL. Besides, in data set [2], the MRT amounted to 24.7 ± 2.23 h, the Tmax stood at 4.87 ± 1.92 h and the half-life was 24 ± 15.3 h. Also, the “Stability over the enzymatic and alkaline hydrolysis” value in data set [3] is “stable”.
Regarding `CC(C)=CCC[C@](C)(O[C@@H]1O[C@H](CO)[C@@H](O)[C@H](O)[C@H]1O)[C@H]1CC[C@]2(C)[C@@H]1[C@H](O)C[C@@H]1[C@@]3(C)CC[C@H](O)C(C)(C)[C@@H]3[C@@H](O[C@@H]3O[C@H](CO)[C@@H](O)[C@H](O)[C@H]3O)C[C@]12C` [Rg1], in data set [2], the “Detection in human plasma samples” value is on record as “could not be found”. Also, the values for the Bioavailability in data set [4] (ref Odani et al. [10]) and in data set [4] (ref Xu et al. [11]) were 2% and 18.4%, respectively.
With `CC(C)=CCC[C@](C)(O)[C@H]1CC[C@]2(C)[C@@H]1[C@H](O)C[C@@H]1[C@@]3(C)CC[C@H](O[C@@H]4O[C@H](CO)[C@@H](O)[C@H](O)[C@H]4O[C@@H]4O[C@H](CO)[C@@H](O)[C@H](O)[C@H]4O)C(C)(C)[C@@H]3CC[C@]12C` [Rg3], in data set [5], the “ER (efflux ratio)” value came out at 2.97, the “Papp A to B” value was 0.05 ± 0.01 ☓10^−6 cm/s and the “Papp B to A” value is reported as 0.14 ± 0.06 ☓10^−6 cm/s. For the same molecule, the “Detection in human plasma samples” value in data set [2] is “absence”.
As for `CC(C)=CCC[C@](C)(O)[C@H]1CC[C@]2(C)[C@@H]1[C@H](O)C[C@@H]1[C@@]3(C)CC[C@H](O)C(C)(C)[C@@H]3[C@@H](O[C@@H]3O[C@H](CO)[C@@H](O)[C@H](O)[C@H]3O)C[C@]12C` [Rh1], in data set [5], the “ER (efflux ratio)” value was 6.27, the “Papp A to B” value is recorded as 0.22 ± 0.04 ☓10^−6 cm/s and the “Papp B to A” value was 1.35 ± 0.14 ☓10^−6 cm/s. Also, the “Detection in human plasma samples” value in data set [2] was “could not be found”.

Source of the values: publication PMC7031742 (Journal of Ginseng Research, 2018).
